Source: ChEMBL document CHEMBL1122037, “Use of adenine nucleotide derivatives to assess the potential of exo-active-site-directed reagents as species- or isozyme-specific enzyme inactivators. 4. Interactions of adenosine 5'-triphosphate derivatives with adenylate kinases from Escherichia coli and rat tissues” (J Med Chem, 1982)
Several values for one entry are separate records, joined by “and”; a condition that tells them apart may be missing. Equal entries are not always repeated.

Columns and labels:
[1] = target: T1, GTP:AMP phosphotransferase AK3, mitochondrial (Rattus norvegicus, UniProt P29411); experiment: Ability to inhibit rat adenylate kinase III, activity expressed as Inhibition constant; Competitive inhibition
Outline: (§1)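 Coupled spectrophotometric assay (pyruvate kinase/lactate dehydrogenase, NADH oxidation) in 0.1 M Tris-HCl pH 7.6 with 2 mM MgSO4, 0.12 M KCl, 0.31 mM PEP, 0.38 mM NADH and 0.25 mM AMP. Derivatives were added as 1:1 Mg complexes. KM was obtained from linear Lineweaver-Burk plots using five or more substrate levels spanning 0.5–4.0 × KM. Inhibition was typed as competitive or noncompetitive versus ATP.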

[2] = target: Adenylate kinase (Escherichia coli) (UniProt P69441); experiment: Ability to inhibit Escherichia coli adenylate kinase II activity expressed as half maximal velocity
[3] = target: Adenylate kinase 2, mitochondrial (Rattus norvegicus, UniProt P29410); experiment: Ability to inhibit rat adenylate kinase II, activity expressed as Inhibition constant; outline: as §1
Rattus norvegicus [4] = species: Rattus norvegicus; experiment: Ability to inhibit rat adenylate kinase II, activity expressed as Maximum velocity; assay type: ADME; outline: as §1
Rattus norvegicus [5] = species: Rattus norvegicus; experiment: Ability to inhibit rat adenylate kinase III, activity expressed as Maximum velocity; assay type: ADME; settings: in vitro; outline: as §1
[6] = target: Adenylate kinase (Escherichia coli) (UniProt P69441); experiment: Ability of the 9 mM compound to inactivate adenylate kinase was determined, after exposing enzyme to 0 mM levels of MgATP in 6 h at 22 degree C
Escherichia coli [7] = experiment: Ability to inactivate Escherichia coli adenylate kinase after exposing enzyme to 0 mM levels of MgATP at concentration of 11.8 mM, pH 7.6
Outline: (§2)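 E. coli B enzyme, partially purified 27-fold (fraction IV), exposed 6 h at 22 °C, pH 7.6, to the Mg2+ 1:1 complex of the ATP derivative in the Tris/MgSO4/KCl reaction buffer, with or without MgATP. Aliquots withdrawn at intervals and assayed spectrophotometrically with 1 mM ATP. Activity was compared with controls lacking the derivative. Read-out is % inactivation after 6 h.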

[8] = tested on: Adenylate kinase, muscle isozyme (Rattus norvegicus); experiment: Ability of the 1.14 mM compound to inactivate rat muscle adenylate kinase was determined, after exposing enzyme to 0 mM levels of MgATP, activity expressed as percent loss of inactivation
Escherichia coli [9] = experiment: Ability to inhibit Escherichia coli adenylate kinase II, activity expressed as Maximum velocity; assay type: ADME; settings: in vitro; outline: as §1
[10] = tested on: Adenylate kinase, muscle isozyme (Rattus norvegicus); experiment: Ability of the 0.094 mM compound to inactivate rat muscle adenylate kinase was determined, after exposing enzyme to 1.4 mM levels of ATP activity expressed as % loss of inactivation
[11] = target: Adenylate kinase 2, mitochondrial (Rattus norvegicus) (UniProt P29410); experiment: Ability to inhibit rat adenylate kinase II, […]
Outline: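 Rat adenylate kinase isozyme II. ATP derivatives were used as 1:1 Mg²⁺ complexes and varied against ATP as phosphate donor. Coupled PK/LDH NADH-oxidation spectrophotometric assay in 0.1 M Tris-HCl pH 7.6 with 2 mM MgSO₄, 0.12 M KCl, 0.31 mM PEP, 0.38 mM NADH and 0.25 mM AMP. Inhibition type was assigned as competitive or noncompetitive with respect to ATP from initial-velocity kinetics.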

Rattus norvegicus [12] = species: Rattus norvegicus; experiment: Ability to inhibit rat adenylate kinase II, activity expressed as half-maximal velocity; assay type: ADME; settings: in vitro; outline: as §1
[13] = target: T1, GTP:AMP phosphotransferase AK3, mitochondrial; experiment: Ability to inhibit rat adenylate kinase III, activity expressed as Inhibition constant; outline: as §1
Rattus norvegicus [14] = species: Rattus norvegicus; experiment: Ability to inhibit rat adenylate kinase III, activity expressed as half-maximal velocity; assay type: ADME; outline: as §1
Rattus norvegicus [15] = species: Rattus norvegicus; experiment: Ability of the 1.10 mM compound to inactivate rat muscle adenylate kinase was determined, after exposing enzyme to 2.2 mM levels of ATP activity expressed as percent loss of inactivation
Outline: (§3)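 Rat muscle enzyme preincubated at 22 °C with the 1:1 Mg2+ complex of the derivative, alone or with added AMP or ATP. Aliquots were assayed at intervals in the coupled system containing 1 mM ATP, alongside controls lacking the derivative. Half-time of inactivation was taken from pseudo-first-order plots, or % activity loss at 5–6 h was reported.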

Escherichia coli [16] = experiment: Ability to inactivate Escherichia coli adenylate kinase after exposing enzyme to 0 mM levels of MgATP at concentration of 4.5mM, pH 7.6 for 6 h; assay type: functional; outline: as §2
Escherichia coli [17] = experiment: Ability to inactivate Escherichia coli adenylate kinase after exposing enzyme to 0 mM levels of MgATP at concentration of 13.5 mM, pH 7.6; outline: as §2
Rattus norvegicus [18] = species: Rattus norvegicus; experiment: Ability of the 1.42 mM compound to inactivate rat muscle adenylate kinase was determined, after exposing enzyme to 2.2 mM levels of ATP activity expressed as percent loss of inactivation; outline: as §3
Escherichia coli [19] = experiment: Ability to inactivate Escherichia coli adenylate kinase after exposing enzyme to 0 mM levels of MgATP at concentration of 8.1 mM, pH 7.6; outline: as §2
[20] = target: Adenylate kinase (Escherichia coli) (UniProt P69441); experiment: Ability to inactivate adenylate kinase was determined, after exposing enzyme to mM levels of MgATP at pH 7.6
Escherichia coli [21] = experiment: Ability to inactivate adenylate kinase was determined, after exposing enzyme to mM levels of MgATP at pH 7.6 at a concentration of 26.0; outline: as §2
Escherichia coli [22] = experiment: Ability to inactivate adenylate kinase was determined, after exposing enzyme to mM levels of MgATP at pH 7.6 at a concentration of 9.7; outline: as §2
Rattus norvegicus [23] = species: Rattus norvegicus; experiment: Ability of to inactivate rat muscle adenylate kinase was determined activity expresses as Percent loss of inactivation; outline: as §3
Escherichia coli [24] = experiment: Ability to inactivate adenylate kinase was determined, after exposing enzyme to mM levels of MgATP at pH 7.6 at a concentration of 9.9; outline: as §2
Escherichia coli [25] = experiment: Ability inactivate Escherichia coli adenylate kinase was determined, after exposing enzyme to mM levels of MgATP at pH 7.6; outline: as §2
Escherichia coli [26] = experiment: Ability to inhibit Escherichia coli adenylate kinase II activity expressed as Maximum velocity; assay type: ADME
Outline: (§4)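 E. coli B adenylate kinase, partially purified 27-fold (streptomycin, ammonium sulfate fractionation, DEAE-cellulose; fraction IV). ATP derivatives tested as 1:1 Mg²⁺ complexes as phosphate donor. Coupled PK/LDH NADH-oxidation spectrophotometric assay in 0.1 M Tris-HCl pH 7.6 with 2 mM MgSO₄, 0.12 M KCl, 0.31 mM PEP, 0.38 mM NADH and 0.25 mM AMP. Constants came from linear Lineweaver-Burk plots of initial velocity, using ≥5 substrate levels across 0.5–4.0 × KM.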

Escherichia coli [27] = experiment: Ability to inhibit Escherichia coli adenylate kinase II activity expressed as half maximal velocity; assay type: ADME, organism-based; settings: in vivo; outline: as §4
Escherichia coli [28] = experiment: Ability of 13.2 mM compound to inactivate Escherichia coli adenylate kinase was determined, after exposing enzyme to 0 mM levels of MgATP after 6 hr at 22 degree C; outline: as §2
Escherichia coli [29] = experiment: Ability of 13.2 mM compound to inactivate Escherichia coli adenylate kinase was determined, after exposing enzyme to 10.7 mM levels of MgATP after 6 hr at 22 degree C; outline: as §2

## CN(CCCCCCN(C)c1ncnc2c1ncn2[C@@H]1O[C@H](COP(=O)(O)OP(=O)(O)OP(=O)(O)O)[C@@H](O)[C@H]1O)C(=O)CCCCCCNC(=O)CI
[1]
  Ki: 2200 µM
[2]
  Inactivation: 0%
[3]
  Ki: 1800 µM
Rattus norvegicus [4]
  Vmax: 0%
Rattus norvegicus [5]
  Vmax: 0%

## O=C(CI)NCCCCNc1ncnc2c1ncn2[C@@H]1O[C@H](COP(=O)(O)OP(=O)(O)OP(=O)(O)O)[C@@H](O)[C@H]1O
[6]
  Inactivation: 2%

## CN(CCCN(C)C(=O)CCCNc1ncnc2c1ncn2[C@@H]1O[C@H](COP(=O)(O)OP(=O)(O)OP(=O)(O)O)[C@@H](O)[C@H]1O)C(=O)CCCNC(=O)CI
Escherichia coli [7]
  Inactivation: 0%

## CC(=O)NCCCCCCCCNc1ncnc2c1ncn2C1O[C@H](COP(=O)(O)O)[C@@H](O)[C@H]1O (stereo partly drawn)
[8]
  Loss of inactivation: 0%

## CN(CCCN(C)C(=O)CCCCNc1ncnc2c1ncn2[C@@H]1O[C@H](COP(=O)(O)OP(=O)(O)OP(=O)(O)O)[C@@H](O)[C@H]1O)C(=O)CCCCNC(=O)OCc1ccccc1
Escherichia coli [9]
  Vmax: 0%

## O=C(CI)NCCCCCCCCNc1ncnc2c1ncn2C1O[C@H](CO)[C@@H](O)[C@H]1O (stereo partly drawn)
[10]
  Loss of inactivation: 30%

## NC(=O)CI
[11]
  Loss of inactivation: 0%

## CC(=O)NCCCCCCNc1nc2c(N)ncnc2n1C1O[C@H](COP(=O)(O)OP(=O)(O)OP(=O)(O)O)[C@@H](O)[C@H]1O (stereo partly drawn)
Escherichia coli [9]
  Vmax: 0%

## O=C(CI)NCCNc1ncnc2c1ncn2[C@@H]1O[C@H](COP(=O)(O)OP(=O)(O)OP(=O)(O)O)[C@@H](O)[C@H]1O
Rattus norvegicus [12]
  Km: 1600 µM
[13]
  Ki: 5900 µM
Rattus norvegicus [4]
  Vmax: 5%
Rattus norvegicus [5]
  Vmax: 2%
Rattus norvegicus [14]
  Km: 400 µM

## Nc1ncnc2c1nc(NCCCCCCNC(=O)CI)n2[C@@H]1O[C@H](COP(=O)(O)OP(=O)(O)OP(=O)(O)O)[C@@H](O)[C@H]1O
[3]
  Ki: 300 µM

## O=C(CI)NCCCCCCCNc1ncnc2c1ncn2[C@@H]1O[C@H](COP(=O)(O)OP(=O)(O)OP(=O)(O)O)[C@@H](O)[C@H]1O
Rattus norvegicus [15]
  Loss of inactivation: 20%
Escherichia coli [16]
  Inactivation: 7%

## O=C(CI)NCCCCCC(=O)NCCCCNc1ncnc2c1ncn2[C@@H]1O[C@H](COP(=O)(O)OP(=O)(O)OP(=O)(O)O)[C@@H](O)[C@H]1O
Escherichia coli [17]
  Inactivation: 5%

## O=C(CI)NCCCC(=O)NCCCCCCNc1ncnc2c1ncn2[C@@H]1O[C@H](COP(=O)(O)OP(=O)(O)OP(=O)(O)O)[C@@H](O)[C@H]1O
Rattus norvegicus [18]
  Loss of inactivation: 0%

## NCCCCCNc1ncnc2c1ncn2C1O[C@H](COP(=O)(O)OP(=O)(O)OP(=O)(O)O)[C@@H](O)[C@H]1O (stereo partly drawn)
Escherichia coli [9]
  Vmax: 0%

## O=C(CI)NCCCCCCC(=O)NCCCCCCNc1ncnc2c1ncn2[C@@H]1O[C@H](COP(=O)(O)OP(=O)(O)OP(=O)(O)O)[C@@H](O)[C@H]1O
Escherichia coli [19]
  Inactivation: 4%

## O=C(CI)NCCCCCCCCNc1ncnc2c1ncn2[C@@H]1O[C@H](COP(=O)(O)OP(=O)(O)OP(=O)(O)O)[C@@H](O)[C@H]1O
Rattus norvegicus [12]
  Km: 400 µM
[20]
  Inactivation: 12%
Rattus norvegicus [4]
  Vmax: 5%
Rattus norvegicus [5]
  Vmax: 6%
Rattus norvegicus [14]
  Km: 1100 µM

## O=C(CI)NCCCCCCNc1ncnc2c1ncn2[C@@H]1O[C@H](COP(=O)(O)OP(=O)(O)OP(=O)(O)O)[C@@H](O)[C@H]1O
Escherichia coli [21]
  Inactivation: 46% and 47%
Escherichia coli [22]
  Inactivation: 25%
Rattus norvegicus [23]
  Loss of inactivation: 8%
Escherichia coli [24]
  Inactivation: 25%

## CN(CCCCN(C)c1ncnc2c1ncn2[C@@H]1O[C@H](COP(=O)(O)OP(=O)(O)OP(=O)(O)O)[C@@H](O)[C@H]1O)C(=O)CCCCCCNC(=O)CI
Escherichia coli [25]
  Inactivation: 2%
Escherichia coli [26]
  Vmax: 0%
[1]
  Ki: 2100 µM
[3]
  Ki: 1600 µM
Rattus norvegicus [4]
  Vmax: 0%
Rattus norvegicus [5]
  Vmax: 0%

## Nc1ncnc2c1ncn2[C@@H]1O[C@H](COP(=O)(O)OP(=O)(O)OP(=O)(O)O)[C@@H](O)[C@H]1O [ADENOSINE TRIPHOSPHATE]
Rattus norvegicus [12]
  Km: 90 µM
Escherichia coli [26]
  Vmax: 100%
Escherichia coli [27]
  Km: 60 µM
Rattus norvegicus [4]
  Vmax: 100%
Rattus norvegicus [5]
  Vmax: 100%
Rattus norvegicus [14]
  Km: 90 µM

## NCCCCCCNc1nc2c(N)ncnc2n1C1O[C@H](COP(=O)(O)OP(=O)(O)OP(=O)(O)O)[C@@H](O)[C@H]1O (stereo partly drawn)
Escherichia coli [9]
  Vmax: 0%

## CN(CCCCCCN(C)c1ncnc2c1ncn2[C@@H]1O[C@H](COP(=O)(O)OP(=O)(O)OP(=O)(O)O)[C@@H](O)[C@H]1O)C(=O)CCCCCNC(=O)CI
[1]
  Ki: 2400 µM
[2]
  Inactivation: 1%
[3]
  Ki: 1900 µM
Rattus norvegicus [4]
  Vmax: 0%
Rattus norvegicus [5]
  Vmax: 0%

## O=C(CI)NCCCCCNc1ncnc2c1ncn2[C@@H]1O[C@H](COP(=O)(O)OP(=O)(O)OP(=O)(O)O)[C@@H](O)[C@H]1O
Rattus norvegicus [12]
  Km: 1000 µM
Escherichia coli [28]
  Inactivation: 37%
[1]
  Ki: 6200 µM
Escherichia coli [29]
  Inactivation: 36%
Rattus norvegicus [4]
  Vmax: 21%
Rattus norvegicus [5]
  Vmax: 9%
Rattus norvegicus [14]
  Km: 400 µM
